Experimental data collected from several papers.
Lines come from different studies, so protocols differ.
Target: Substance-P receptor (TACR1, Homo sapiens, UniProt P25103)

`COc1ccc(S(=O)(=O)N2CCCCC2)cc1C` gave an inhibition of less than 30% (ligand displacement, radioligand; 10 µM).
`O=C(Nc1cccnn1)N1CCN([C@@H]2CCOc3cc(C(F)(F)F)ccc32)CC1` gave an inhibition of 38% (ligand displacement; 20 µM).
`c1ccc(C(NCCNC(c2ccccc2)c2ccccc2)c2ccccc2)cc1` has an inhibition of 49% (cell-free assay; 10 µM).
For `CC(C)Cn1cnc2c(N)nc3ccccc3c21`, the inhibition was -8% (ligand displacement, radioligand; 10 µM).
With `C[C@H](C(=O)N[C@H]1COc2ccccc2[C@@H]1S(C)(=O)=O)c1ccc(F)cc1` the inhibition was 11% (cell-free assay; 10 µM).
The inhibition of `COc1ccc(C(=O)NCc2cc(C(C)C)no2)cc1OC1CCN(C)CC1` is reported as 22% (ligand displacement, radioligand; 10 µM).
`CC(C)N1CCC[C@H]1CNC(=O)c1cn(C2CCCC2)c(=O)c2c1c1ccccc1n2C` has an inhibition of 23% (ligand displacement, radioligand; 10 µM).
`CN(CCN1CCC(OC(=O)Nc2ccccc2-c2ccccc2)CC1)C(=O)c1ccc(CN2CCC(C(N)=O)CC2)cc1` has an inhibition of -6% (ligand displacement, radioligand; 1 µM).
With `CCCCCCCCCCCC(=O)OC[C@@H](COP(=O)(O)OCCNC(=O)c1ccc(Cn2c(=O)[nH]c3c(N)nc(OCCOC)nc32)cc1)OC(=O)CCCCCCCCCCC` the inhibition was 23% (ligand displacement, radioligand; 10 µM).
